Several values for one entry are separate records, joined by “and”; a condition that tells them apart may be missing. Equal entries are not always repeated. Activity calls are given as the source filed them.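 Rule for the calls: active = mean cell viability below 80%; inactive = the rest.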
Each compound was assayed on Huh-7.5 Rluc-replicon viability, CellTiter-Glo ATP, 72 h (assay: Huh-7.5 replicon viability loss – cell-based, luminescence, cytotoxicity control for HCV NS3 helicase inhibitor project, late-stage follow-up (AID 623961)). Conditions: at 10 µM; hits give low values.
Outline: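 Assay system: Huh-7.5 cells with HCV RLuc replicon. Times: cell attachment 4-5 h, compound exposure 72 h at 37 °C, 5% CO2. Signal: ATP luminescence after 30 min lysis at 23 °C. Buffer or medium: growth medium, replaced before viability reagent. Compound: 10 µM single concentration, 0.5% DMSO.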

SMILES	viability
Cc1ccc2nc(-c3ccc4nc(-c5ccc(NC(=O)c6ccc(Cl)cc6)cc5)sc4c3)sc2c1S(=O)(=O)O	84% (inactive)
Cc1ccc2nc(-c3ccc4nc(-c5ccc(NC(=O)c6cc(F)ccc6C(F)(F)F)cc5)sc4c3)sc2c1S(=O)(=O)O	118% (inactive)
CCN(CC)c1ccc(-c2nc3ccc(-c4nc5ccc(C)c(S(=O)(=O)O)c5s4)cc3s2)cc1	96% (inactive)
Cc1ccc2nc(-c3ccc4nc(-c5ccc(NC(=O)c6ccc7ccccc7c6)cc5)sc4c3)sc2c1S(=O)(=O)O	87% (inactive) and 99% (inactive)
Cc1ccc2nc(-c3ccc4nc(-c5ccc(NC(=O)c6ccncc6)cc5)sc4c3)sc2c1S(=O)(=O)O	117% (inactive)
COC(=O)c1ccc(C(=O)Nc2ccc(-c3nc4ccc(-c5nc6ccc(C)c(S(=O)(=O)O)c6s5)cc4s3)cc2)cc1	101% (inactive)
